Measurements published in ChEMBL document CHEMBL4342526, “Exploration of the Structural Space in 4(3H)-Quinazolinone Antibacterials” (J Med Chem, 2020).
Values after ≈ are worked out from the molar mass of the structure shown.

system: Staphylococcus aureus; test: Antibacterial activity against Staphylococcus aureus ATCC 29213 measured after 16 to 20 hrs by microdilution method; format: functional
In short: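 CLSI broth microdilution: two-fold serial dilutions in triplicate in cation-adjusted Mueller–Hinton broth with 2% NaCl, inoculum 5 × 10^5 CFU/mL, incubated at 37 °C for 16–20 h. MIC is the lowest concentration preventing visible growth.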

Row | SMILES | MIC [µg/mL]
1 | N#Cc1ccc(/C=C/c2nc3ccccc3c(=O)n2-c2cccc(N)c2)cc1 | 0.5 (≈ 1.37 µM)
2 | O=C(O)c1cccc(-n2c(/C=C/c3cccnc3F)nc3ccccc3c2=O)c1 | > 128
3 | O=C(O)c1cccc(-n2c(/C=C/c3ccc[nH]c3=O)nc3ccccc3c2=O)c1 | > 128
4 | N#Cc1ccc(/C=C/c2nc3ccccc3c(=O)n2-c2cccc(CN3C(=O)c4ccccc4C3=O)c2)cc1 | > 128
5 | O=c1c2ccccc2nc(N2CCCCC2)n1-c1cccc([N+](=O)[O-])c1 | > 128
6 | Nc1cccc(-n2c(N3CCCCC3)nc3ccccc3c2=O)c1 | > 128
7 | N#Cc1ccc(COc2nc3ccccc3c(=O)n2-c2cccc(C(=O)O)c2)cc1 | > 128
8 | O=C(O)c1cccc(-n2c(/C=C/c3cncs3)nc3ccccc3c2=O)c1 | > 128
9 | O=C(O)c1cccc(-n2c(/C=C/c3ccsc3)nc3ccccc3c2=O)c1 | 32 (≈ 85.5 µM)
10 | COC(=O)c1cccc(-n2c(NCc3ccc(F)cc3)nc3ccccc3c2=O)c1 | > 128
11 | O=C(O)c1cccc(-n2c(/C=C/c3cc[nH]c(=O)c3)nc3ccccc3c2=O)c1 | > 128
12 | O=C(O)c1cccc(-n2c(/C=C/c3cccs3)nc3ccccc3c2=O)c1 | 8 (≈ 21.4 µM)
13 | N#Cc1ccc(/C=C/c2nc3ccccc3c(=O)n2-c2ccccc2[N+](=O)[O-])cc1 | > 128
14 | N#Cc1ccc(/C=C/c2nc3ccccc3c(=O)n2-c2ccc(N)cc2)cc1 | > 128
15 | Nc1cccc(-n2c(N3CCN(c4ccc(Cl)cc4)CC3)nc3ccccc3c2=O)c1 | > 128
16 | O=C(O)c1cccc(-n2c(/C=C/c3cc[n+]([O-])cc3)nc3ccccc3c2=O)c1 | > 128
17 | N#Cc1ccc(/C=C/c2nc3ccccc3c(=O)n2-c2cccc(C#N)c2)cc1 | > 128
18 | COC(=O)c1cccc(-n2c(NCc3ccc(C#N)cc3)nc3ccccc3c2=O)c1 | 16 (≈ 39 µM)
19 | N#Cc1ccc(/C=C/c2nc3ccccc3c(=O)n2-c2cccnc2)cc1 | > 128
20 | O=C(O)c1cccc(-n2c(/C=C/c3ccnc(F)c3)nc3ccccc3c2=O)c1 | > 128
21 | N#Cc1ccc(CCc2nc3ccccc3c(=O)n2-c2cccc(C(=O)O)c2)cc1 | 8 (≈ 20.2 µM)

More lines, now with the values ahead:

Row | MIC [µg/mL] | SMILES
22 | > 128 | N#Cc1ccc(/C=C/c2nc3ccccc3c(=O)n2-c2ccc3[nH]c(=O)[nH]c3c2)cc1
23 | 0.015 (≈ 0.0339 µM) | CS(=O)(=O)Nc1cccc(-n2c(/C=C/c3ccc(C#N)cc3)nc3ccccc3c2=O)c1
24 | > 128 | N#Cc1ccc(/C=C/c2nc3ccccc3c(=O)n2-c2cc(C(=O)O)ccc2C(F)(F)F)cc1
25 | > 128 | N#Cc1ccc(/C=C/c2nc3ccccc3c(=O)n2-c2cccc(NC(=O)NCc3cnc[nH]3)c2)cc1
26 | > 128 | COC(=O)c1cccc(-n2c(/C=C/c3ccc(C#N)cc3)nc3ccccc3c2=O)c1O
27 | 64 (≈ 149 µM) | N#Cc1ccc(/C=C/c2nc3ccccc3c(=O)n2-c2ccc(F)c(C(=O)O)c2F)cc1
28 | 32 (≈ 81.3 µM) | N#Cc1ccc(/C=C/c2nc3ccccc3c(=O)n2-c2ccccc2C(=O)O)cc1
29 | > 128 | N#Cc1ccc(/C=C/c2nc3ccccc3c(=O)n2-c2cccc(C(=O)O)n2)cc1
30 | 128 (≈ 371 µM) | CC(C(=O)O)n1c(/C=C/c2ccc(C#N)cc2)nc2ccccc2c1=O (centres undefined)
31 | > 128 | N#Cc1ccc(/C=C/c2nc3ccccc3c(=O)n2-c2cc(F)cc(C(=O)O)c2)cc1
32 | > 128 | N#Cc1ccc(/C=C/c2nc3ccccc3c(=O)n2-c2ccc3nc[nH]c3c2)cc1
33 | > 128 | COC(=O)c1cccc(-n2c(/C=C/c3ccc(C#N)cc3)nc3ccccc3c2=O)n1
34 | 8 (≈ 19.4 µM) | N#Cc1ccc(/C=C/c2nc3ccccc3c(=O)n2-c2cccc(C(=O)O)c2F)cc1
35 | 64 (≈ 162 µM) | N#Cc1ccc(/C=C/c2nc3ccccc3c(=O)n2-c2cccc(C(=O)O)c2)cn1
36 | > 128 | O=C(O)c1cccc(-n2c(/C=C/c3ccc(=O)[nH]c3)nc3ccccc3c2=O)c1
37 | > 128 | N#Cc1ccc(/C=C/c2nc3ccccc3c(=O)n2-c2cc(C(=O)O)ccn2)cc1
38 | 16 (≈ 38.9 µM) | N#Cc1ccc(/C=C/c2nc3ccccc3c(=O)n2-c2ccc(F)c(C(=O)O)c2)cc1
39 | 16 (≈ 31.9 µM) | N#Cc1ccc(/C=C/c2nc3ccccc3c(=O)n2-c2cccc(NC(=O)NCCc3cnc[nH]3)c2)cc1
